Assay results taken from ChEMBL document CHEMBL1143585, “Synthesis of some cryptolepine analogues, assessment of their antimalarial and cytotoxic activities, and consideration of their antimalarial mode of action” (J Med Chem, 2005).

Tests used:
[1] = biological target: T1, Histidine-rich protein PFHRP-II (Plasmodium falciparum) (UniProt P05227); assay: Antiplasmodial activity as IC50 against Beta-hematin formation; assay type: functional
T1 sequence (whole entry): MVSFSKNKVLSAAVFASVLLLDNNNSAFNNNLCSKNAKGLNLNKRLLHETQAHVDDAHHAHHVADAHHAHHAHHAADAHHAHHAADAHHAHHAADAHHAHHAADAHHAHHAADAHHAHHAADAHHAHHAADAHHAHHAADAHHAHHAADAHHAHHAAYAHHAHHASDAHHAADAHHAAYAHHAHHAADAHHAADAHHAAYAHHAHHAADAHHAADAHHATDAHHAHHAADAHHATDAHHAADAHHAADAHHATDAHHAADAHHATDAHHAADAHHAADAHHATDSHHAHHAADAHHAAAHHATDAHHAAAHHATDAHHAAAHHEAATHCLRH
How it was run: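 β-Hematin inhibition (BHIA) assay: hemin (0.4 µmol/well) in DMSO with compound at 0.25–2 (or 4) molar equivalents to hemin, in triplicate. Final DMSO was 25%. Formation started with 8 M acetate buffer pH 5.0, then 37 °C for 18 h. The centrifuged pellet was dissolved in 0.1 M NaOH and read at 405 nm. BHIA50 is the drug equivalents relative to hemin giving 50% inhibition.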

Plasmodium falciparum [2] = assay: […] accumulation into acidic parasitic food vacuole at pH=5.5; assay type: functional
[3] = Ionization constant for the compound; assay type: physicochemical
Plasmodium falciparum [4] = assay: In vitro antiplasmodial activity for Plasmodium falciparum; assay type: functional, organism-based
How it was run: (§1)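 P. falciparum K1 ring-stage cultures in human A+ erythrocytes (RPMI 1640, A+ serum, glucose), at 2.5% hematocrit and 1% parasitemia. Two-fold serial dilutions in duplicate, final DMSO ≤0.5%. Incubated 48 h at 37 °C under 93% N2/3% O2/4% CO2. Growth read as parasite lactate dehydrogenase activity (APAD/NBT, 550 nm). IC50 by linear regression; at least three separate determinations.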

MAC15A [5] = assay: Cytotoxicity against MAC15A mouse adenocarcinomas of the colon cells; assay type: functional, cell-based
How it was run: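 MTT assay. MAC15A cells were seeded at 2 × 10^3 per well and attached overnight at 37 °C, 5% CO2. Drugs were dissolved in DMSO and diluted in medium (max 0.1% DMSO), eight wells per concentration, 96 h exposure. MTT (0.5 mg/mL) was then added for 24 h. Formazan was dissolved in DMSO and read at 550 nm. Survival is relative to vehicle control; IC50 from triplicate experiments.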

MAC15A [6] = assay: Ratio of cytotoxic to that of antiplasmodial activity was determined; assay type: functional, Mus musculus
Mus musculus [7] = assay: In vivo antimalarial activity of compound against Plasmodium berghei was determined as suppression of parasitemia in mice (Mus musculus) at 50 mg/kg treated for 4 days; assay type: functional
Plasmodium falciparum [8] = assay: […] accumulation into acidic parasitic food vacuole (pH=5.5) relative to Cryptolepine; assay type: functional
How it was run: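 Calculated from each compound's spectrophotometric pKa via a pH-trapping equation, assuming food-vacuole pH 5.5 and external pH 7.4. The result is expressed relative to cryptolepine's ratio. pKa came from UV spectra (0.05 mg mL-1) in at least seven buffers of pH 5.8–13.0, plus 0.1 M NaOH and 0.1 M HCl. pKa was taken as the midpoint of the λmax absorbance plot. Two experiments per compound.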

Mus musculus [9] = species: Mus musculus; assay: Mean survival time taken as number of days before illness due to Plasmodium berghei in untreated mice (Mus musculus); assay type: functional
How it was run: (§2)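 Peters' 4-day suppressive test in female BALB/c mice (18-20 g), five per group. Each mouse got 1 × 10^7 P. berghei ANKA-infected erythrocytes iv. Drug was given ip in 0.2 mL daily for 4 consecutive days. Survival time was the number of days before signs of malaria illness, compared with untreated infected controls.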

Mus musculus [10] = assay: Mean survival time taken as number of days before illness due to Plasmodium berghei when mice (Mus musculus) treated with 50 mg/kg dose for 4 days; assay type: functional; how it was run: as §2
Plasmodium falciparum [11] = assay: Normalized IC50 as product of antiplasmodial IC50 and vacuolar accumulation IC50; assay type: functional, organism-based
Mus musculus [12] = assay: In vivo antimalarial activity of compound against Plasmodium berghei in mice (Mus musculus) at dose of 50 mg/kg treated for 4 days; assay type: functional
Plasmodium falciparum [13] = assay: In vitro antiplasmodial concentration against multidrug-resistant Plasmodium falciparum K1; assay type: functional, organism-based; how it was run: as §1
Mus musculus [14] = assay: In vivo antimalarial activity of compound against Plasmodium berghei was determined as suppression of parasitaemia in mice (Mus musculus) at 10 mg/kg treated for 4 days; assay type: functional
Mus musculus [15] = assay: Mean survival time taken as number of days before illness due to Plasmodium berghei when mice (Mus musculus) treated with 10 mg/kg dose for 4 days; g=mice (Mus musculus) survived the test; assay type: functional, organism-based; set-up: dose 10 mg/kg; how it was run: as §2
Mus musculus [16] = assay: In vivo antimalarial activity of compound against Plasmodium berghei in mice (Mus musculus) at dose of 10 mg/kg treated for 4 days; assay type: functional

Structure (SMILES)	BHIA50 [1]	Vascular accumulation ratio (Plasmodium falciparum [2])	pKa [3]	IC50 (Plasmodium falciparum [4]; Plasmodium falciparum) [nM]	IC50 (MAC15A [5]; Mus musculus, MAC15A) [nM]	Ratio (MAC15A [6])	other results
C[n+]1c2ccc(Br)cc2cc2[nH]c3ccccc3c21	0.63	79.3	10.2				
Cc1ccc2c(c1)cc1[nH]c3ccccc3c1[n+]2C.[Cl-]				419	4110	9.81	
C[n+]1c2ccccc2cc2[nH]c3cc(Cl)ccc3c21.[Cl-]						<8.15	IC50 (Plasmodium falciparum [4]): > 1000 nM; IC50 (MAC15A [5]; mac15a): 8150 nM
C[n+]1c2ccc(F)cc2cc2[nH]c3ccccc3c21.[Cl-]	1.24	79.41	11.2	1210	4790	3.96	Suppression of parasitemia (Mus musculus [7]): 55.1%; Ratio (Plasmodium falciparum [8]): 1; Mean survival time (Mus musculus [9]): 5 days; Mean survival time (Mus musculus [10]): 5 days; IC50 (Plasmodium falciparum [11]): 1210 nM; Parasitemia (Mus musculus [12]): 5.98%; IC50 (Plasmodium falciparum [13]): 1210 nM
C[n+]1c2ccc(Cl)cc2cc2[nH]c3ccccc3c21.[Cl-]				166	2240	13.5	
C[n+]1c2c(Cl)cccc2cc2[nH]c3ccccc3c21.[Cl-]				4690	3540	0.76	
CCN(CC)CCCC(C)Nc1ccnc2cc(Cl)ccc12.O=P(O)(O)O.O=P(O)(O)O (centres undefined) [CHLOROQUINE PHOSPHATE]	1.44						Suppression of parasitemia (Mus musculus [14]): 100%; Mean survival time (Mus musculus [15]): Mice survived; Mean survival time (Mus musculus [9]): 8.56 days; Parasitemia (Mus musculus [16]): 0%
C[n+]1c2ccccc2cc2[nH]c3c([N+](=O)[O-])cc([N+](=O)[O-])cc3c21.[Cl-]	0.92	0.813	6.4				IC50 (Plasmodium falciparum [11]): 6.5 nM
Cc1ccc2cc3[nH]c4ccc(Br)cc4c3[n+](C)c2c1.[Cl-]				260	5210	20	
C[n+]1c2ccc(Cl)c(Cl)c2cc2[nH]c3ccccc3c21.[Cl-]				88	1910	21.7	
COc1ccc2c(c1)cc1[nH]c3ccccc3c1[n+]2C.[Cl-]	1.96	79.43	11.4	950	4310	4.54	Suppression of parasitemia (Mus musculus [7]): 9.3%; Ratio (Plasmodium falciparum [8]): 1; Mean survival time (Mus musculus [9]): 5 days; Mean survival time (Mus musculus [10]): 5 days; IC50 (Plasmodium falciparum [11]): 950 nM; Parasitemia (Mus musculus [12]): 12.08%; IC50 (Plasmodium falciparum [13]): 950 nM
C[n+]1c2cc(Cl)ccc2cc2[nH]c3ccc(Br)cc3c21.[Cl-]				37	1140	30.8	
